In paper PMC6605687 (The Journal of General Physiology, 2019):
Residue numbers refer to the chain shown, from its start. Like-named read-outs stand apart in the source and are kept apart here.

Columns and labels:
Assay type in all cases: cell-based
rP2X2 Lys69Arg = biological target: T1, rP2X2 Lys69Arg (Rattus norvegicus, UniProt P49653, K69R); experiment: Two-electrode voltage clamp, oocytes expressing rP2X2 Lys69Arg
T1 sequence (P49653 1-472 K69R): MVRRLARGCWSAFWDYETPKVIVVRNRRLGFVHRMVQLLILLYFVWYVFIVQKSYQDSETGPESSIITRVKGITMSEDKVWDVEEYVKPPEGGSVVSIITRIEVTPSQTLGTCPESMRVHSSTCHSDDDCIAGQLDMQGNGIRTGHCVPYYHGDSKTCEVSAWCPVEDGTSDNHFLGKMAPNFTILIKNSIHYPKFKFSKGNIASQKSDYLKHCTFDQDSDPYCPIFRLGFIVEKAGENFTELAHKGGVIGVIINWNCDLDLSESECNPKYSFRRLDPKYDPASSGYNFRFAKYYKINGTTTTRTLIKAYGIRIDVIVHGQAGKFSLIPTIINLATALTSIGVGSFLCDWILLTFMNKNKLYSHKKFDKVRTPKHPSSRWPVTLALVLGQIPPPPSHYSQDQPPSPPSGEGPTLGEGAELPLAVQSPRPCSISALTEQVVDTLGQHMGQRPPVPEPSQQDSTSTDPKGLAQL

rP2X2 Lys69Gln = biological target: T2, rP2X2 Lys69Gln (Rattus norvegicus, UniProt P49653, K69Q); experiment: Two-electrode voltage clamp, oocytes expressing rP2X2 Lys69Gln; details: for EC50: EC50, Lys69Gln
T2 sequence (P49653 1-472 K69Q): T1 sequence (P49653 1-472 K69R) with R69Q
In short: (§1)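 Mutations were made by site-directed mutagenesis. Xenopus oocytes were injected with rP2X2 mRNA and incubated in L-15 at 18°C. Two-electrode voltage clamp was done 1–2 days later at −40 mV under ND96 perfusion (pH 7.4). ATP concentration-response currents were normalised and fitted to a one-component Hill equation for EC50 and Hill coefficient. Results are mean ± SEM, tested by one-way ANOVA with Dunnett's test against WT.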

rP2X2 Val70Vah = biological target: T3, rP2X2 Val70Vah (Rattus norvegicus, UniProt P49653); experiment: Two-electrode voltage clamp, oocytes expressing rP2X2 Val70Vah
T3 sequence (P49653 1-472): T1 sequence (P49653 1-472 K69R) with R69K

rP2X2 Val96Vah = biological target: T4, rP2X2 Val96Vah (Rattus norvegicus, UniProt P49653); experiment: Two-electrode voltage clamp, oocytes expressing rP2X2 Val96Vah
T4 sequence (P49653 1-472): T1 sequence (P49653 1-472 K69R) with R69K
In short: (§2)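 The backbone ester was introduced by nonsense suppression. TAG-mutant rP2X2 mRNA was co-injected into Xenopus oocytes with tRNA enzymatically aminoacylated with 2-hydroxyisovaleric acid. Uncharged tRNA co-injection served as the negative control. After incubation at 18°C, two-electrode voltage clamp was done at −40 mV in ND96 (pH 7.4). ATP concentration-response data were normalised and Hill-fitted for EC50 and nH, given as mean ± SEM.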

rP2X2 Lys308Gln = biological target: T5, rP2X2 Lys308Gln (Rattus norvegicus, UniProt P49653, K308Q); experiment: Two-electrode voltage clamp, oocytes expressing rP2X2 Lys308Gln
T5 sequence (P49653 1-472 K308Q): T1 sequence (P49653 1-472 K69R) with R69K, K308Q
In short: as §1

rP2X2 Ile185Vah = biological target: T6, rP2X2 Ile185Vah (Rattus norvegicus, UniProt P49653); experiment: Two-electrode voltage clamp, oocytes expressing rP2X2 Ile185Vah
T6 sequence (P49653 1-472): T1 sequence (P49653 1-472 K69R) with R69K
In short: as §2

For Nc1ncnc2c1ncn2[C@@H]1O[C@H](COP(=O)(O)OP(=O)(O)OP(=O)(O)O)[C@@H](O)[C@H]1O [ATP, Adenosine 5′-triphosphate], the EC50 (rP2X2 Lys69Arg) was > 5 mM, the EC50 (rP2X2 Lys69Arg; mean ± SEM) was 6 mM and the EC50 (rP2X2 Lys69Gln) was > 5 mM. The EC50 (rP2X2 Lys69Gln; mean ± SEM) was 16.6 mM, the “nH (Hill coefficient)” value (rP2X2 Lys69Gln; Lys69Gln) was 2.4 ± 0.1 and the “Fold increase in EC50, Val70Vah versus WT” value (rP2X2 Val70Vah; Val70Vah compared with WT) was “fourfold”. The EC50 (rP2X2 Val70Vah; Val70Vah, mean ± SEM) was 120 ± 2 µM, the EC50 (rP2X2 Val96Vah) was 27 ± 2 µM and the “Effect of Vah incorporation on EC50 (in words)” value (rP2X2 Val96Vah; Val96Vah compared with WT) was “did not affect the ATP EC50”. The EC50 (rP2X2 Lys308Gln) was 5.8 mM, the “Fold increase in EC50 (decrease in sensitivity), Ile185Vah versus Ile185Val” value (rP2X2 Ile185Vah; Ile185Vah compared with Ile185Val) was 20 fold and the EC50 (rP2X2 Ile185Vah; Ile185Vah, mean ± SEM) was 460 ± 20 µM.
